697 NFkB inh = inhibitors of the PMA/ionomycin-induced NF-kB reporter in 697 B cells. 697 B-cell NF-kB luciferase reporter, 16 h. inhibition, % at 4 µM. 330,000 compounds, 0.33% hits. AID 435022; in the data active = inhibition above about 35%
Jurkat NFkB inh = lowers PMA/ionomycin-induced NF-kB signal in Jurkat cells | 330,000 compounds, 0.53% hits | PMA/ionomycin-induced NF-kB luciferase reporter, luminescence | inhibition, % at 4 µM; in the data active = inhibition above about 50%
XBP1 UPR activ = activators of adaptive arm of unfolded protein response (XBP1); CHO-XBP1 luciferase reporter, IRE1-XBP1 UPR activation, luminescence; percent of tunicamycin response, DMSO as zero; activation, % at 20 µM; 330,000 compounds, 0.33% hits;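 active = versus positive control, 20 µM dose yields 30% or more activation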;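 also: 100% = tunicamycin at 10 µg/mL and 0% = DMSO only wells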
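Signal: luciferase luminescence; Assay system: CHO-XBP1 luciferase reporter cells; Amount: one thousand reporter cells per well; Dosing: 20 µM single concentration, DMSO 1%; Benchmarks: high control tunicamycin 10 µg/mL final, low control DMSO vehicle only; Schedule: 6 h compound exposure at 37 °C, 5% CO2; Evaluation: percent activation relative to tunicamycin reference.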
CHOP UPR activ = apoptotic UPR (CHOP) activation; activation, % at 10 µM; 330,000 compounds, 0.34% hits; CHO-CHOP luciferase reporter, luminescence; percent of tunicamycin response over DMSO baseline;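 active = at 10 µM dose, activation of 40% or more, normalized to positive control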;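 also: 100% = tunicamycin at 10 µg/mL and 0% = DMSO alone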
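Test system: CHO-CHOP cells, stable luciferase reporter of PERK-eIF2a-CHOP signalling | Quantity: 500 CHO-CHOP cells per well | Buffer or medium: F12 plus 10% serum | Compound dosing: 10 µM single point, 0.5% DMSO | Schedule: 6 h compound treatment, 37 °C | Signal: Luciferase luminescence | Control set: Tunicamycin high control, DMSO low control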
CHOP inh = inhibitors of CHOP induction in ER stress response | inhibition, % at 10 µM | CHO-K1 CHOP-promoter luciferase, tunicamycin-induced, 15-18 h | 220,000 compounds, 3.8% hits | AID 2732;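 active = compounds that reduced the stress-induced luciferase reporter signal by more than about 70% of percent inhibition, limit read from the data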;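 also: 0% = tunicamycin plus vehicle and 100% = wells without tunicamycin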
697 NFkB conf = inhibitors of the PMA/ionomycin-induced NF-kB reporter in 697 B cells, retest; shares compounds with 697 NFkB inh; 697 B-cell NF-kB luciferase, 16 h; inhibition, % at 4 µM; 2,000 compounds, 35% hits; AID 449746; in the data active = inhibition mostly above about 28%, no sharp cut-off; inactive = mostly below about 22%
Starred values were filed as active, the others as inactive; i = inactive; . = not tested or not shown. The sample as a whole holds a higher share of hits than the screen did.

SMILES	697 NFkB inh	Jurkat NFkB inh	XBP1 UPR activ	CHOP UPR activ	CHOP inh	697 NFkB conf
O=C(CCCN1C(=O)/C(=C/c2ccccc2Cl)SC1=S)NNC(=O)c1cccnc1	2.4	-34.9	-5.5	-2.2	53.2	.
O=C(N/N=C/C=C\c1ccco1)c1ccccn1	-12.2	20.7	2.0	6.4	-41.3	.
Cc1ccc(C(C)NC(=O)COC(=O)C2=COCCO2)cc1C (configuration not stated)	14.6	4.9	-0.7	-2.3	.	.
Cc1ccc(CNc2nc3ccccc3s2)s1	-265.3	-108.3	-8.1	-4.1	74.1*	-292.8
O=C(Nc1nnc(CCS(=O)(=O)c2ccc3ccccc3c2)s1)c1ccc([N+](=O)[O-])cc1	3.9	12.8	-2.4	0.5	15.3	.
O=C(CCCN1C(=O)/C(=C/c2ccccc2Cl)SC1=S)NNC(=O)c1ccccc1	39.8*	12.9	-3.5	-3.2	85.8*	41.9*
Cc1ccc(C(=O)O/N=C(\N)c2ccccc2)c(Cl)c1	-342.7	-49.7	-12.1	-10.1	71.7*	-354.4
COc1ccc(C2CC(c3cccs3)=NN2S(C)(=O)=O)cc1OC (configuration not stated)	-18.1	1.0	2.2	2.1	2.9	.
COc1cccc(NC(=S)N2CCN(S(=O)(=O)c3ccccc3)CC2)c1	12.1	7.7	-4.0	0.0	.	.
O=[N+]([O-])c1ccc(N/N=C/c2cn(-c3ccccc3)nc2-c2ccccc2)cc1	23.1	-16.8	1.9	4.4	14.4	.
COc1ccc(C(=O)c2ccc(Cl)cc2)c2ccccc12	5.9	13.2	-4.1	0.1	49.4	.
Cc1nn(CCCC(=O)Nc2cc(Oc3ccccc3)cc([N+](=O)[O-])c2)c(C)c1[N+](=O)[O-]	-20.3	14.7	-2.9	-0.5	60.8	.
Clc1ccc(/C=C/c2nc3ccccc3[nH]2)c(Cl)c1	-487.7	-146.1	-6.1	-4.9	62.5	i
CSc1n[nH]c2nc3c(c(=O)n12)C1(CCCC1)Cc1ccccc1-3	5.4	-0.1	0.1	0.2	-9.2	.
CNC(=O)c1ccccc1-c1cn(C)c2ccccc2c1=O	6.3	-11.3	-1.1	-0.1	-4.1	.
O=[N+]([O-])c1ccccc1COc1ccc(Cl)c2cccnc12	-306.4	-75.6	-8.6	-0.3	.	-312.0
CCCNC(=O)c1ccc(N2CCC3(CC2)CC(c2cccc(Br)c2)=NO3)c(NC(=O)c2ccc(Cl)c([N+](=O)[O-])c2)c1	36.9*	10.9	8.2	25.9	.	26.0*
COc1ccc(C(=O)Nc2ccc3ncccc3c2)cc1	-290.4	-103.0	-8.0	-4.4	.	-333.0
Cc1ccc(NC(=O)CCc2c[nH]c3ccccc23)nc1	-223.3	41.4	3.4	0.7	.	.
O=C(NC(Cc1c[nH]c2ccccc12)C(=O)Nc1ccc(OC(F)(F)F)cc1)c1cccs1 (configuration not stated)	i	-64.7	-0.6	1.3	63.9	8.4
O=C1CCN(Cc2ccc(Br)cc2)CCN1[C@H](CO)Cc1ccccc1	2.6	11.4	-2.5	0.2	.	.
O=S(=O)(Nc1ccc(S(=O)(=O)N2CCCCC2)cc1)c1ccc(Br)s1	19.0	-13.9	-1.1	-3.0	36.8	.
O=C(CCCN1C(=O)S/C(=C\c2ccccc2)C1=O)NNC(=O)c1ccccc1O	67.4*	-2.1	-4.2	-6.3	95.2*	50.0*
FC(F)(F)c1cc(Cl)c2nc(-c3ccccc3)cn2c1	-191.0	-149.7	-2.5	5.4	45.0	.
COc1cccc(CC(NC(C)=O)C(=O)NC2CCN(C(=O)Nc3ccc(C)cc3)CC2)c1 (configuration not stated)	11.8	6.8	0.2	1.2	.	.
SMILES	697 NFkB inh	Jurkat NFkB inh	XBP1 UPR activ	CHOP UPR activ	CHOP inh	697 NFkB conf
Cc1cccc(/C(N)=N/OC(=O)c2ccc(F)cc2)c1	-250.6	-125.2	-2.5	4.3	34.2	-142.9
COC(=O)CSc1nnc(-c2sc3ccccc3c2Cl)o1	40.4*	-0.8	-3.1	-6.3	70.4*	42.5*
CCOC(=O)c1c(S(=O)(=O)N2CCCC(C(=O)Nc3ccc(C)cn3)C2)c(C)n(C)c1C (configuration not stated)	8.2	-9.4	-4.2	-0.4	.	.
COc1ccc(C(=O)Nc2ccc(OC)c([N+](=O)[O-])c2)cc1Br	39.2*	6.9	-1.2	0.5	-4.0	34.8*
NC(=S)Nc1ncc(C(F)(F)F)cc1Cl	47.3*	5.3	-3.0	0.4	-10.0	-4.7
O=C(Nc1ccc2oc(-c3ccccc3Cl)nc2c1)c1ncn[nH]1	-288.5	-100.7	8.2	8.1	52.1	-194.3
C[C@@H]1CCC(=O)N(CC[C@H](Oc2ccccc2)c2ccccc2)CC1	14.0	10.8	1.9	2.6	.	.

Source: PubChem BioAssay (several laboratories)
